Assay outcomes: PubChem BioAssay, Johns Hopkins Ion Channel Center
hERG protect = compounds protecting human hERG from proarrhythmic drug block | Q12809 | CHO-hERG, FluxOR thallium flux, dofetilide IC70 present | activation (rescue from dofetilide block), less the hit threshold, % at 10 µM | 0.51% of 310,000 active | AID 1511;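 active means activation above the mean of controls blocked by dofetilide plus 5 SD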;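 further: thallium influx through hERG after potassium depolarization seen as dye fluorescence rise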
KCNK3 block = human KCNK3 channel inhibition, primary screen | O14649 | B-score at 10 µM | 0.84% of 340,000 active | CHO-KCNK3 thallium flux, FluxOR fluorescence; stronger effect = lower value;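 active means B-score under library mean minus 4 SD, starting fluorescence ratio at most library mean plus 5 SD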;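 further: more negative B-score means stronger inhibition of thallium flux through KCNK3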
KCNK9 inh = blocks the human KCNK9 two-pore domain potassium channel | 1.2% of 310,000 active | AID 488922 | B-score at 10 µM | HEK293 KCNK9, FluxOR thallium flux fluorescence; stronger effect = lower value | Q9NPC2;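 active means ratio B-score over 3 SD below the library mean, with starting fluorescence within 5 SD of its mean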;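 further: negative B-score means less thallium flux so channel inhibition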
KCNQ1 block = human KCNQ1 channel inhibition; P51787; CHO-K1 KCNQ1, FluxOR thallium flux fluorescence; stronger effect = higher value; B-score at 10 µM; 1.3% of 310,000 active; AID 2642;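 active means compounds whose thallium flux B-score, printed positive for inhibition, exceeds three library SD while starting fluorescence stays within three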;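 further: channel opened by potassium depolarization with thallium stimulus after 20 min compound exposure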
Target sequence (P51787 whole entry, looked up): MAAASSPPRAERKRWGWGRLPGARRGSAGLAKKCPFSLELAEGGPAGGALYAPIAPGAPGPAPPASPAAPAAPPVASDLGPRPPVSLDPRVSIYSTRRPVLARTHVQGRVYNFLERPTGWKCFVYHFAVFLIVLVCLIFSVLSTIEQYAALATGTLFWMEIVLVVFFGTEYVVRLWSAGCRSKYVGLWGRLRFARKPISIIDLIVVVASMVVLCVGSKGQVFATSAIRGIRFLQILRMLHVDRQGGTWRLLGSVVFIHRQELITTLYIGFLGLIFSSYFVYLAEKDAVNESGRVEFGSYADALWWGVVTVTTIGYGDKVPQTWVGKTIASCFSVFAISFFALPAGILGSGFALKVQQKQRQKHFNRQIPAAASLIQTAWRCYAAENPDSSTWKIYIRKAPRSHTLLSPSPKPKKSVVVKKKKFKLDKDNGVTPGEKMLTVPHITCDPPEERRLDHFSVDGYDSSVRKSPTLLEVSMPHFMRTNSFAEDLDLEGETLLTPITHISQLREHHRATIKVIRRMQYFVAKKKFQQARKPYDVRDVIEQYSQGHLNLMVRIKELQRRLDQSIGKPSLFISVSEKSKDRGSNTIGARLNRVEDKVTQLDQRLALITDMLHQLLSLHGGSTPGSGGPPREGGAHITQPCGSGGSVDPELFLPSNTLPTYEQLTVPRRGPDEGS
KCNQ1 pot = potentiates or activates the human KCNQ1 potassium channel; CHO-K1 KCNQ1, thallium flux FluxOR fluorescence; stronger effect = higher value; P51787; B-score at 10 µM; 0.35% of 310,000 active;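 active means fluorescence ratio B-score, a plate-corrected score, at least three library SD, with initial intensity B-score within 5 SD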
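Test system: CHO-K1 cells stably expressing KCNQ1 / Medium: assay buffer / Also added: depolarizing K+/Tl+ stimulus, K2SO4 and Tl2SO4 each 12.5 mM in 5x stock / Incubation: 90 min dye loading and 20 min compound exposure, both at room temperature / Signal: thallium influx via FluxOR fluorescence, kinetic imaging / Evaluation: B score of baseline-normalized fluorescence ratio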
An asterisk follows results filed as active; i = inactive; · = not tested or not shown. This is a sample that favours compounds with a hit; in the whole collection about 3.1% have one here.

SMILES	hERG protect	KCNK3 block	KCNK9 inh	KCNQ1 block	KCNQ1 pot
C[C@H](CO)N1C[C@H](C)[C@@H](CN(C)S(=O)(=O)c2cccs2)Oc2ccc(NC(=O)Cn3cnnn3)cc2C1=O	·	i	·	·	·
CSc1ccccc1NC(=O)COC(=O)c1cnc(C)cn1	·	i	·	·	·
Cc1ccc(OCC(=O)Nc2oc(-c3ccccc3)c(-c3ccccc3)c2C#N)cc1	-3.8	i	i	6*	i
Cc1cc([N+](=O)[O-])ccc1-c1ccc(C2Nc3ccccc3C(=O)N2O)o1 (stereo not drawn)	2.4	i	i	i	13*
CCCCCCCCNC(=O)/C(C#N)=C/c1ccccc1[N+](=O)[O-]	-11.7	i	i	7*	i
C[n+]1cccc(C(=O)Nc2ccccc2)c1	0.5	i	i	i	i
COc1cccc(CC2(CO)CCCN(C/C=C/c3ccccc3OC)C2)c1 (stereo not drawn)	-17.8	i	i	i	i
Cc1nc2sccn2c1-c1nc(-c2cc3ccccc3o2)cs1	-8.7	i	-7.14*	i	i
CN(c1ccccc1)S(=O)(=O)c1cccc(NC(=O)c2ccc(Cl)c([N+](=O)[O-])c2)c1	·	-11.3*	·	·	·
CC(C)Cn1c(=O)c(C(=O)Nc2ccncc2)c(O)c2ccccc21	-17.1	i	i	8*	i
COc1ccc(-c2noc(C(C)NC(=O)c3ccco3)n2)cc1OC (stereo not drawn)	-1.7	i	i	i	i
O=C(N/N=C/c1sc(N2CCOCC2)nc1-c1ccccc1)c1ccccc1Cl	-4.2	i	i	i	i
COc1ccc(CNCCC(c2ccc(OC)cc2)c2ccccc2OC)cc1 (stereo not drawn)	-10.7	i	i	i	i
O=C(Nc1ccccc1N1CCN(C(=O)c2ccc(Cl)cc2)CC1)c1ccc([N+](=O)[O-])o1	-14.7	-11*	i	i	i
O=C(NC(=S)Nc1ccccc1)c1ccc(Br)o1	3.5	i	i	i	13*
CC(=O)N(C1=C(N)C(=O)c2ccccc2C1=O)C(C)C	6.3*	i	i	i	i
N#C/C(=C\c1ccccc1[N+](=O)[O-])C(=O)NCc1ccccc1	-15.1	i	i	6*	i
COc1ccccc1C(=O)Nc1ccnn1C1CCN(C/C=C/c2ccc(F)cc2)CC1	-11.8	i	i	i	i
CC1(C)CC(=O)C=C(c2cccc3c2oc2ccccc23)C1	-7.6	i	i	6*	i
O=C(CCCNC(=O)c1ccc(Cl)cc1)OCc1cccc(Br)c1	-16.4	i	i	i	i
COc1ccc(-c2noc(CSc3nnc(CCc4ccccc4)n3-c3ccccc3)n2)cc1OC	-12.4	-9.66*	i	i	i
Cc1nn(Cc2ccccc2Cl)c2sc(C(=O)Nc3ccccc3N3CCOCC3)cc12	-6.6	i	i	6*	i
O=C(Nc1cc2c(cc1Cl)-c1ccc([N+](=O)[O-])cc1C2=NO)C(F)(F)F	·	i	·	·	·
Cc1ccc(/C=N/n2cnc3sc4c(c3c2=O)CCCC4)o1	-6.7	i	i	i	i
CCOc1ccc(S(=O)(=O)Nc2ccc(C(=O)N3CCCC3)cc2)cc1	-14.1	i	i	i	i
SMILES	hERG protect	KCNK3 block	KCNK9 inh	KCNQ1 block	KCNQ1 pot
CC(C)(C)OC(=O)N(CCc1ccccc1)Cc1cccc(OCc2cccc(NC(=O)C3CCCC3)c2)c1	·	i	·	·	·
O=C(c1ccco1)N1CCN(c2ncnc3scc(-c4cccs4)c23)CC1	-11.1	i	i	i	i
CCCCNC(=O)CSc1nc2c(sc(=S)n2-c2cc(Cl)ccc2OC)c(=O)[nH]1	-2.8	i	i	i	i
O=C(Nc1cccc([N+](=O)[O-])c1)Nc1cccc([N+](=O)[O-])c1	-21.9	i	i	8*	i
COC(=O)C1=C(C)NC2=C(C(=O)c3ccccc32)C1c1cccc(OC)c1 (stereo not drawn)	-8.7	i	i	i	i
CSc1ccccc1NC(=S)N/N=C/c1cccn1Cc1ccc(F)cc1	-0.9	i	-7.86*	i	i
CCCCCCNc1nc(NCc2ccco2)nc(OCC)n1	-7.0	i	-6.89*	i	i
Cc1ccc2nc(SCCCCOc3ccccc3)[nH]c2c1	-2.4	-9.92*	i	i	i
O=C(NC(=S)N1CCCCCC1)c1ccc(Cl)cc1Cl	7.0*	i	i	i	21*
CCCCCc1cc(OC)cc2c1C(=O)OC(C)(C)O2	·	-10.9*	·	·	·
COC(=O)c1ccc(OCCN2CCCCCC2)cc1	-12.3	i	i	i	i
CC1(C)SC(=S)N(/N=C/c2ccc(O)cc2)C1N(O)C(=O)Nc1ccc([N+](=O)[O-])cc1 (stereo not drawn)	-13.6	i	i	10*	i
O=C(NC(=S)Nc1ccccc1N1CCCC1)c1ccc([N+](=O)[O-])cc1	8.1*	i	i	i	8*
CN(C)S(=O)(=O)c1ccc(N2CCCC2)c(C(=O)NNC(=O)c2ccc(F)cc2)c1	·	i	·	·	·
COc1ccc(C(C)=O)cc1COC(=O)c1cccnc1Cl	-3.8	i	i	i	i
CCOc1cc(/C=C2/C(=O)ON=C2C)cc(Br)c1O	-13.1	i	i	9*	i
COc1ccc(CNS(=O)(=O)c2ccc(F)c(C(=O)Nc3ccc(OC)cc3)c2)cc1	4.8*	i	i	i	i
O=C(Nc1nc(-c2cccs2)cs1)c1ccc(S(=O)(=O)N2CCCCC2)cc1	-7.4	i	i	6*	i
Cc1cc(-c2ccccc2)nc(N/N=C/c2ccccc2)n1	-8.0	i	-6.97*	i	i
CC(C(=O)N1CCc2ccccc21)N(C)CC(=O)Nc1cccc(F)c1 (stereo not drawn)	·	i	·	·	·
COCCOC(=O)/C(=C/c1ccc(OC(=O)c2ccccc2)cc1)C(C)=O	-20.1	i	i	i	13*
COc1ccc(S(=O)(=O)N(C)C)cc1NCC(=O)Nc1cccc2ccccc12	-14.5	i	-7.37*	i	i
CCC1CCCCN1C(=O)CSc1nc2ncccc2[nH]1 (stereo not drawn)	-6.1	i	i	i	i
CCCc1nc2c(s1)CCc1onc(-c3cccc([N+](=O)[O-])c3)c1-2	-5.3	i	i	i	i
CCN(CC)c1nc(N)c2c(N)nc3c(c2c1C#N)CC(c1ccccc1)O3 (stereo not drawn)	-10.2	i	i	i	i
C=CCN(c1ccccc1OC)S(=O)(=O)c1cccc(C(=O)NCc2cccs2)c1	·	i	·	·	·
COc1ccc(S(=O)(=O)N2CCC(C(=O)Nc3ccccc3N3CCCCC3)CC2)cc1OC	-11.1	i	i	i	i
